{"source": "ChEMBL document CHEMBL1806443", "about": "“Novel imidazo[4,5-b]pyridine and triaza-benzo[c]fluorene derivatives: synthesis, antiproliferative activity and DNA binding studies” (Eur J Med Chem, 2011)", "key": {"MIA PaCa-2 [1]": {"tested_on": "MIA PaCa-2", "assay": "Cell cycle arrest in human MIAPaCa2 cells assessed as accumulation at subG1 phase at 5 uM after 48 hrs by propidium iodide staining based flow cytometeric analysis (reference value: 46.8 +/- 0.7%)", "assay_type": "functional"}, "SW-620 [2]": {"tested_on": "SW-620", "assay": "Cell cycle arrest in human SW620 cells assessed as accumulation at G2/M phase at 1 uM after 48 hrs by propidium iodide staining based flow cytometeric analysis (reference value: 16.1 +/- 0.9%)", "assay_type": "functional"}, "Nucleic Acid [3]": {"tested_on": "Nucleic Acid", "assay": "Binding affinity to calf thymus DNA assessed as hypochromic changes at 364 nm wavelength by UV-Vis spectrophotometric titrations", "assay_type": "nucleic-acid assay", "conditions": "Bos taurus", "how_it_was_run": "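UV/Vis titration: aliquots of ct-DNA (concentration as phosphate) added to compound solution in sodium cacodylate buffer pH 7.0, I = 0.05 mol dm^-3, 1 cm quartz cuvettes. Hypochromism followed at band maxima. Compound absorbance linear up to 2.0 × 10^-5 mol dm^-3. Binding data fitted by the Scatchard equation.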"}, "SW-620 [4]": {"tested_on": "SW-620", "assay": "Antiproliferative activity against human SW620 cells at 0.1 to 10 uM after 72 hrs by MTT assay", "assay_type": "functional, cell-based", "how_it_was_run": "(§1)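 Monolayer cells in DMEM with 10% FBS, 2 mM L-glutamine, penicillin and streptomycin at 37 °C, 5% CO2. Seeded at 3000-6000 cells/well by doubling time on day 0. Five 10-fold dilutions (0.01–100 µM) were added and incubated 72 h. MTT read-out, converted to percentage growth. IC50 by linear regression between bracketing concentrations. Quadruplicate points, three independent experiments, ANOVA/Tukey p<0.05.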"}, "SW-620 [5]": {"tested_on": "SW-620", "assay": "Cell cycle arrest in human SW620 cells assessed as accumulation at G1 phase at 1 uM after 24 hrs by propidium iodide staining based flow cytometeric analysis (reference value: 29.3 +/- 1.5%)", "assay_type": "functional"}, "Nucleic Acid [6]": {"tested_on": "Nucleic Acid", "assay": "Binding affinity to calf thymus DNA assessed as change in melting temperature at compound to polynucleotide ratio of 0.5 by UV-VIS spectroscopic analysis", "assay_type": "nucleic-acid assay", "conditions": "Bos taurus", "how_it_was_run": "(§2)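 ct-DNA alone or with compound at set r = [compound]/[polynucleotide], in cacodylate buffer pH 7.0, I = 0.05 mol dm^-3. Absorbance at 260 nm followed against temperature, ligand absorbance subtracted, curves normalized. Tm is the transition midpoint, from the first-derivative maximum or by tangent method. ΔTm = Tm(complex) − Tm(free DNA), mean of ≥2 runs, error ±0.5 °C.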"}, "MIA PaCa-2 [7]": {"tested_on": "MIA PaCa-2", "assay": "Antiproliferative activity against human MIAPaCa2 cells after 72 hrs by MTT assay", "assay_type": "functional, cell-based", "conditions": "Homo sapiens, MIA PaCa-2, 72 h", "how_it_was_run": "as §1"}, "MIA PaCa-2 [8]": {"tested_on": "MIA PaCa-2", "assay": "Cell cycle arrest in human MIAPaCa2 cells assessed as accumulation at S phase at 1 uM after 48 hrs by propidium iodide staining based flow cytometeric analysis (reference value: 20.5 +/- 0.2%)", "assay_type": "functional"}, "MIA PaCa-2 [9]": {"tested_on": "MIA PaCa-2", "assay": "Cell cycle arrest in human MIAPaCa2 cells assessed as accumulation at G1 phase at 1 uM after 48 hrs by propidium iodide staining based flow cytometeric analysis (reference value: 65.2 +/- 1.9%)", "assay_type": "functional"}, "SW-620 [10]": {"tested_on": "SW-620", "assay": "Cell cycle arrest in human SW620 cells assessed as accumulation at subG1 phase at 5 uM after 24 hrs by propidium iodide staining based flow cytometeric analysis (reference value: 18 +/- 1%)", "assay_type": "functional", "how_it_was_run": "(§3)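 Cells seeded at 3 × 10^4 per well and treated 24 h later with 1, 5 or 10 µM for 24 and 48 h. Adherent and floating cells were pooled, washed in PBS and fixed in 70% ethanol. They were then stained with propidium iodide 10 µg/mL plus RNase A 0.2 µg/mL. Flow cytometry counted 10000 events; each point was run in triplicate; significance was taken at p < 0.05.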"}, "HeLa": {"tested_on": "HeLa", "assay": "Antiproliferative activity against human HeLa cells after 72 hrs by MTT assay", "assay_type": "functional, cell-based", "conditions": "Homo sapiens, HeLa, 72 h", "how_it_was_run": "as §1"}, "MIA PaCa-2 [11]": {"tested_on": "MIA PaCa-2", "assay": "Cell cycle arrest in human MIAPaCa2 cells assessed as accumulation at S phase at 5 uM after 48 hrs by propidium iodide staining based flow cytometeric analysis (reference value: 20.5 +/- 0.2%)", "assay_type": "functional"}, "HEp-2": {"tested_on": "HEp-2", "assay": "Antiproliferative activity against human Hep2 cells at 0.1 to 10 uM after 72 hrs by MTT assay", "assay_type": "functional, cell-based", "how_it_was_run": "as §1"}, "MIA PaCa-2 [12]": {"tested_on": "MIA PaCa-2", "assay": "Cell cycle arrest in human MIAPaCa2 cells assessed as accumulation at G2/M phase at 1 uM after 48 hrs by propidium iodide staining based flow cytometeric analysis (reference value: 14.3 +/- 1.8%)", "assay_type": "functional"}, "SW-620 [13]": {"tested_on": "SW-620", "assay": "Cell cycle arrest in human SW620 cells assessed as accumulation at G2/M phase at 5 uM after 48 hrs by propidium iodide staining based flow cytometeric analysis (reference value: 16.1 +/- 0.9%)", "assay_type": "functional"}, "MIA PaCa-2 [14]": {"tested_on": "MIA PaCa-2", "assay": "Cell cycle arrest in human MIAPaCa2 cells assessed as accumulation at G1 phase at 1 uM after 24 hrs by propidium iodide staining based flow cytometeric analysis (reference value: 51.2 +/- 2.7%)", "assay_type": "functional"}, "SW-620 [15]": {"tested_on": "SW-620", "assay": "Cell cycle arrest in human SW620 cells assessed as accumulation at G2/M phase at 1 uM after 24 hrs by propidium iodide staining based flow cytometeric analysis (reference value: 22.3 +/- 2.9%)", "assay_type": "functional"}, "MIA PaCa-2 [16]": {"tested_on": "MIA PaCa-2", "assay": "Cell cycle arrest in human MIAPaCa2 cells assessed as accumulation at G2/M phase at 1 uM after 24 hrs by propidium iodide staining based flow cytometeric analysis (reference value: 19.5 +/- 3.9%)", "assay_type": "functional"}, "Nucleic Acid [17]": {"tested_on": "Nucleic Acid", "assay": "Binding affinity to calf thymus DNA assessed as fluorescence quenching at compound to DNA ratio of < 0.1 by fluorimetric titrations", "assay_type": "nucleic-acid assay", "conditions": "Bos taurus", "how_it_was_run": "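Fluorimetric titration: portions of ct-DNA (sonicated, filtered, concentration as phosphate) added to compound in cacodylate buffer pH 7.0, I = 0.05 mol dm^-3. Emission 350–600 nm, sample absorbance <0.05 at excitation, mostly DNA excess (r < 0.1). Ks and n = [bound compound]/[DNA phosphate] by non-linear least-squares Scatchard fitting.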"}, "SW-620 [18]": {"tested_on": "SW-620", "assay": "Cell cycle arrest in human SW620 cells assessed as accumulation at S phase at 10 uM after 48 hrs by propidium iodide staining based flow cytometeric analysis (reference value: 31.9 +/- 1%)", "assay_type": "functional"}, "SK-BR-3": {"tested_on": "SK-BR-3", "assay": "Antiproliferative activity against human SKBR3 cells after 72 hrs by MTT assay", "assay_type": "functional, cell-based", "conditions": "Homo sapiens, SK-BR-3, 72 h", "how_it_was_run": "as §1"}, "MIA PaCa-2 [19]": {"tested_on": "MIA PaCa-2", "assay": "Cell cycle arrest in human MIAPaCa2 cells assessed as accumulation at G2/M phase at 10 uM after 48 hrs by propidium iodide staining based flow cytometeric analysis (reference value: 14.3 +/- 1.8%)", "assay_type": "functional"}, "Nucleic Acid [20]": {"tested_on": "Nucleic Acid", "assay": "Binding affinity to calf thymus DNA assessed as change in melting temperature at compound to polynucleotide ratio of 0.3 by UV-VIS spectroscopic analysis", "assay_type": "nucleic-acid assay", "conditions": "Bos taurus", "how_it_was_run": "as §2"}, "SW-620 [21]": {"tested_on": "SW-620", "assay": "Cell cycle arrest in human SW620 cells assessed as accumulation at subG1 phase at 1 uM after 24 hrs by propidium iodide staining based flow cytometeric analysis (reference value: 18 +/- 1%)", "assay_type": "functional"}, "SW-620 [22]": {"tested_on": "SW-620", "assay": "Cell cycle arrest in human SW620 cells assessed as accumulation at subG1 phase at 10 uM after 24 hrs by propidium iodide staining based flow cytometeric analysis (reference value: 18 +/- 1%)", "assay_type": "functional", "how_it_was_run": "as §3"}, "MIA PaCa-2 [23]": {"tested_on": "MIA PaCa-2", "assay": "Cell cycle arrest in human MIAPaCa2 cells assessed as accumulation at G2/M phase at 10 uM after 24 hrs by propidium iodide staining based flow cytometeric analysis (reference value: 19.5 +/- 3.9%)", "assay_type": "functional"}}, "note": "Active and inactive are the calls of the source. No cut-off for these calls is given here.", "data": [{"smiles": "Cl.c1cnc2nc3ccc4ccc(C5=NCCN5)cc4n3c2c1", "values": [{"measurement": "Activity", "setting": "MIA PaCa-2 [1]", "result": 56.6, "unit": "%"}, {"measurement": "Activity", "setting": "SW-620 [2]", "result": 19.4, "unit": "%"}, {"measurement": "Activity", "setting": "Nucleic Acid [3]", "result": 35, "unit": "%"}, {"measurement": "Activity", "setting": "SW-620 [4]", "result": "Active"}, {"measurement": "Activity", "setting": "SW-620 [5]", "result": 54.3, "unit": "%"}, {"measurement": "ΔTm", "setting": "Nucleic Acid [6]", "result": 8.4, "unit": "°C"}, {"measurement": "IC50", "setting": "MIA PaCa-2 [7]", "result": 740, "unit": "nM"}, {"measurement": "Activity", "setting": "MIA PaCa-2 [8]", "result": 34.6, "unit": "%"}, {"measurement": "Activity", "setting": "MIA PaCa-2 [9]", "result": 42.4, "unit": "%"}, {"measurement": "Activity", "setting": "SW-620 [10]", "result": 24.4, "unit": "%"}, {"measurement": "IC50", "setting": "HeLa", "result": 410, "unit": "nM"}, {"measurement": "Activity", "setting": "MIA PaCa-2 [11]", "result": 36.8, "unit": "%"}, {"measurement": "Activity", "setting": "HEp-2", "result": "Active"}, {"measurement": "Activity", "setting": "MIA PaCa-2 [12]", "result": 23, "unit": "%"}, {"measurement": "Activity", "setting": "SW-620 [13]", "result": 1.5, "unit": "%"}, {"measurement": "Activity", "setting": "MIA PaCa-2 [14]", "result": 41.6, "unit": "%"}, {"measurement": "Activity", "setting": "SW-620 [15]", "result": 18.5, "unit": "%"}, {"measurement": "Activity", "setting": "MIA PaCa-2 [16]", "result": 21.3, "unit": "%"}, {"measurement": "Activity", "setting": "Nucleic Acid [17]", "result": "Active"}, {"measurement": "Activity", "setting": "SW-620 [18]", "result": 41.8, "unit": "%"}, {"measurement": "IC50", "setting": "SK-BR-3", "result": 2200, "unit": "nM"}, {"measurement": "Activity", "setting": "MIA PaCa-2 [19]", "result": 16.9, "unit": "%"}, {"measurement": "ΔTm", "setting": "Nucleic Acid [20]", "result": 6.4, "unit": "°C"}, {"measurement": "Activity", "setting": "SW-620 [21]", "result": 14.3, "unit": "%"}, {"measurement": "Activity", "setting": "SW-620 [22]", "result": 20.1, "unit": "%"}, {"measurement": "Activity", "setting": "MIA PaCa-2 [23]", "result": 18.3, "unit": "%"}]}]}
